From ChEMBL document CHEMBL1773055, “A chemotype that inhibits three unrelated pathogenic targets: the botulinum neurotoxin serotype A light chain, P. falciparum malaria, and the Ebola filovirus” (J Med Chem, 2011)
The source made the active and inactive calls. The calls are words filed in the database; no cut-off is given here.

Assays:
Plasmodium falciparum [1] = assay: Antimalarial activity against Plasmodium falciparum D6; format: functional, organism-based
Plasmodium falciparum [2] = assay: Antimalarial activity against Plasmodium falciparum W2; format: functional, organism-based
Plasmodium falciparum [3] = assay: Antimalarial activity against Plasmodium falciparum C235; format: functional, organism-based
Plasmodium falciparum [4] = assay: Resistance index, ratio of IC50 for Plasmodium falciparum W2 to IC50 for Plasmodium falciparum D6; format: functional
Method in brief: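 P. falciparum clones D6 (CQ/MFQ-susceptible, Sierra I/UNC), W2 (CQ-resistant, MFQ-susceptible, Indochina I) and TM91C235 (CQ- and MFQ-resistant, South-East Asian) were tested in a modified Desjardins in vitro susceptibility screen, giving IC50 and IC90. Resistance index is IC50 of the resistant strain divided by IC50 against D6 (W2/D6, C235/D6).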

Plasmodium falciparum [5] = assay: Resistance index, ratio of IC50 for Plasmodium falciparum C235 to IC50 for Plasmodium falciparum D6; format: functional
Ebolavirus [6] = assay: Antiviral activity against Zaire ebolavirus expressing enhanced GFP in Vero 76 cells at 20 uM after 48 hrs by standard Plaque assay; format: functional; conditions: Orthoebolavirus
Ebolavirus [7] = assay: Antiviral activity against Zaire ebolavirus expressing enhanced GFP in Vero 76 cells after 48 hrs by standard Plaque assay; format: functional, cell-based; conditions: Orthoebolavirus
Vero = assay: Cytotoxicity against african green monkey Vero 76 cells at 20 uM; format: cell-based; conditions: chlorocebus sabaeus
[8] = target: Botulinum neurotoxin type A (Clostridium botulinum) (UniProt P0DPI0); assay: (§1) Inhibition of clostridium botulinum Botulinum neurotoxin type A light chain at 20 uM
Method in brief: (§2)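 Recombinant BoNT/A LC and peptide substrate were incubated in 40 mM HEPES–0.05% Tween pH 7.3 with 0.5 mg/ml BSA and 50 μM excess ZnCl2 at 37°C, with compound at 20 μM. Reactions were quenched with TFA, and substrate hydrolysis was quantified by reverse-phase HPLC peak areas. Percent inhibition was measured in duplicate.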

[9] = target: Botulinum neurotoxin type A (Clostridium botulinum, UniProt P0DPI0); assay: as §1; method in brief: as §2
RAW264.7 = assay: Cytotoxicity against rat RAW264.7 cells by MTT assay; format: cell-based; conditions: for IC50: Mus musculus, RAW264.7; for IC90: […]
Method in brief: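 RAW 264.7 cells were seeded at 2.5×10^4 per well about 12 h before dosing. They were exposed to 0.29–48 μg/ml compound for 48 h at 37°C, 5% CO2. Viability was read by MTT reduction, with a DMSO control. Runs were in duplicate, and IC50 came from sigmoidal variable-slope dose-response fits.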

[10] = Inhibition of beta-hematin formation assessed as drug-hematin ratio for 50% inhibition by BHIA assay; format: functional
[11] = Selectivity index, ratio of IC50 for […] cells to IC50 for Plasmodium falciparum D6; format: toxicity, cell-based; conditions: read-out: Ratio IC50
[12] = Selectivity index, ratio of IC50 for […] cells to IC50 for Plasmodium falciparum W2; format: toxicity, cell-based; conditions: read-out: Ratio IC50
[13] = Selectivity index, ratio of IC50 for […] cells to IC50 for Plasmodium falciparum C235; format: toxicity, cell-based; conditions: read-out: Ratio IC50
[14] = Selectivity index, ratio of IC90 for […] cells to IC90 for Plasmodium falciparum D6; format: toxicity, cell-based
[15] = Selectivity index, ratio of IC90 for […] cells to IC90 for Plasmodium falciparum W2; format: toxicity, cell-based
[16] = Selectivity index, ratio of IC90 for […] cells to IC90 for Plasmodium falciparum C235; format: toxicity, cell-based
Liver microsomes = assay: Half life in human liver microsomes; format: ADME, Microsome
Method in brief: (§3)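 Compound at 10 μM was incubated with mouse or human liver microsomes (1 mg/mL protein) in 0.1 M sodium phosphate pH 7.4 with an NADPH-regenerating system at 37°C, started by G6PD. Samples were quenched with cold acetonitrile at 0, 10, 30 and 60 min and analysed by LC-MS/MS. Half-life = 0.693/k.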

Liver = assay: Half life in mouse liver microsomes; format: ADME, Microsome; method in brief: as §3
[17] = Cytotoxicity against human NCI60 cells; format: functional
[18] = Inhibition of beta-hematin formation; format: functional
Plasmodium berghei = assay: Antiplasmodial activity against Plasmodium berghei str. ANKA infected in ICR mouse assessed as protection against infection; format: functional, organism-based
Method in brief: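 ICR mice were dosed orally once daily on days -1, 0 (1–3 h before inoculation) and +1, with compound in 0.5% hydroxyethylcellulose/0.1% Tween 80. On day 0 they received 1.0×10^5 P. berghei ANKA sporozoites IV, taken from Anopheles dirus salivary glands. Giemsa thick/thin tail smears were read on days 4–31. Protection meant no parasitemia within 10 days and negative smears through day 31.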

Mus musculus = assay: Toxicity against ICR mouse at 160 mg/kg, po for 3 consecutive days measured; format: organism-based; parameters: dose 160 mg/kg, route oral; conditions: in vivo
Method in brief: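 P. berghei (P-line)-infected outbred ICR mice were given compound orally in 0.5% hydroxyethylcellulose/0.1% Tween 80 daily for 3 days. Toxicity was judged from overt physical or behavioural changes, checked twice daily, plus gross necropsy of all mice.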

Chain of Botulinum neurotoxin type A (Clostridium botulinum) (P0DPI0 2-448 limits assumed): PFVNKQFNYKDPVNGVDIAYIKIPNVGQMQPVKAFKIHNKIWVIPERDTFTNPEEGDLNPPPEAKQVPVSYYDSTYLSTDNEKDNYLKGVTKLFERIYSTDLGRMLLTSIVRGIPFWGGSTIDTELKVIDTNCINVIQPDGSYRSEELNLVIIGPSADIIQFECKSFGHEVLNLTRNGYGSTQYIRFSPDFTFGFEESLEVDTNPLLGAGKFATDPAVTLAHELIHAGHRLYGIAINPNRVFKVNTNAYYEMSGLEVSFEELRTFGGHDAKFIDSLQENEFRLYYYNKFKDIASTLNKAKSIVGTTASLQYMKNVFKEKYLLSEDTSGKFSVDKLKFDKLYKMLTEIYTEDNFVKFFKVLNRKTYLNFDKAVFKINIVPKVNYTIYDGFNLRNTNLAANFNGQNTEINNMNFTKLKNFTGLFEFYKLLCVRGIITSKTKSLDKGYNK
Chain of Botulinum neurotoxin type A (P0DPI0 2-448 limits assumed): as above

## Cc1cc(NCCCN2CCCCC2)c2ccc3c(ccc4c(NCCCN5CCCCC5)cc(C)nc43)c2n1.Cl
Plasmodium falciparum [1]
  IC50: 9.26 nM
  IC90: 17.4 nM
Plasmodium falciparum [2]
  IC50: 6.98 nM
  IC90: 22.5 nM
Plasmodium falciparum [3]
  IC50: 24.8 nM
  IC90: 41.2 nM
Plasmodium falciparum [4]
  Ratio IC50: 0.75
Plasmodium falciparum [5]
  Ratio IC50: 2.68
Ebolavirus [6]
  inhibition at 20 µM: 100%
Ebolavirus [7]
  IC50: 5000 nM
Vero
  Activity: < 20%
[8]
  inhibition: 66.1%

## Cc1cc(NCCN)c2ccc3c(ccc4c(NCCN)cc(C)nc43)c2n1.Cl
Plasmodium falciparum [1]
  IC50: 270 nM
  IC90: 355 nM
Plasmodium falciparum [2]
  IC50: 871 nM
  IC90: 1790 nM
Plasmodium falciparum [3]
  IC50: 1020 nM
  IC90: 1760 nM
Plasmodium falciparum [4]
  Ratio IC50: 3.22
Plasmodium falciparum [5]
  Ratio IC50: 3.78
[8]
  inhibition: 62.7%
[9]
  Ki: 8700 nM

## Cc1cc(NCCN(C)C)c2ccc3c(ccc4c(NCCN(C)C)cc(C)nc43)c2n1.Cl
Plasmodium falciparum [1]
  IC90: 20.8 nM
Plasmodium falciparum [2]
  IC50: 9.19 nM
  IC90: 31.2 nM
Plasmodium falciparum [3]
  IC50: 15.3 nM
  IC90: 26 nM
Plasmodium falciparum [4]
  Ratio IC50: 0.59
Plasmodium falciparum [5]
  Ratio IC50: 0.98
[8]
  inhibition: 57%

## Cc1cc(NCCN2CCOCC2)c2ccc3c(ccc4c(NCCN5CCOCC5)cc(C)nc43)c2n1.Cl
Plasmodium falciparum [1]
  IC50: 5.93 nM
  IC90: 12.6 nM
Plasmodium falciparum [2]
  IC50: 6.12 nM
  IC90: 11.5 nM
Plasmodium falciparum [3]
  IC50: 9.84 nM
  IC90: 16.5 nM
Plasmodium falciparum [4]
  Ratio IC50: 1.03
Plasmodium falciparum [5]
  Ratio IC50: 1.66
RAW264.7
  IC50: 10200 nM
  IC90: 29900 nM
[10]
  IC50: 0.473 equiv
[11]
  selectivity ratio: 1720
[12]
  selectivity ratio: 1660
[13]
  selectivity ratio: 1030
[14]
  selectivity ratio: 2370
[15]
  selectivity ratio: 2600
[16]
  selectivity ratio: 1820
Liver microsomes
  t1/2: > 1 h
Liver
  t1/2: > 1 h
Ebolavirus [6]
  inhibition at 20 µM: 53%
[8]
  inhibition: 39%
[17]
  inhibition (INH): 91%
[18]
  inhibition: Dose-dependent effect

## Cc1cc(NCCCN2CCCC2)c2ccc3c(ccc4c(NCCCN5CCCC5)cc(C)nc43)c2n1.Cl
Plasmodium falciparum [1]
  IC50: 14.8 nM
  IC90: 39.4 nM
Plasmodium falciparum [2]
  IC50: 7.75 nM
  IC90: 25.4 nM
Plasmodium falciparum [3]
  IC50: 34.3 nM
  IC90: 95.2 nM
Plasmodium falciparum [4]
  Ratio IC50: 0.52
Plasmodium falciparum [5]
  Ratio IC50: 2.31
[8]
  inhibition: 73.5%

## Cc1cc(NCCN2CCCCC2)c2ccc3c(ccc4c(NCCN5CCCCC5)cc(C)nc43)c2n1.Cl
Plasmodium falciparum [1]
  IC50: 8.79 nM
  IC90: 13.2 nM
Plasmodium falciparum [2]
  IC50: 5.5 nM
  IC90: 15.4 nM
Plasmodium falciparum [3]
  IC50: 10.6 nM
  IC90: 14.9 nM
Plasmodium falciparum [4]
  Ratio IC50: 0.62
Plasmodium falciparum [5]
  Ratio IC50: 1.2
[8]
  inhibition: 63.4%

## CCN(CC)CCCNc1cc(C)nc2c1ccc1c2ccc2c(NCCCN(CC)CC)cc(C)nc21.Cl
Plasmodium falciparum [1]
  IC50: 30 nM
  IC90: 49.5 nM
Plasmodium falciparum [2]
  IC50: 8.65 nM
  IC90: 46.7 nM
Plasmodium falciparum [3]
  IC50: 66.5 nM
  IC90: 286 nM
Plasmodium falciparum [4]
  Ratio IC50: 0.29
Plasmodium falciparum [5]
  Ratio IC50: 2.22
[8]
  inhibition: 64.7%

## Cc1cc(NCCCN)c2ccc3c(ccc4c(NCCCN)cc(C)nc43)c2n1.Cl
Plasmodium falciparum [1]
  IC50: 708 nM
  IC90: 1010 nM
Plasmodium falciparum [2]
  IC50: 1700 nM
  IC90: 3260 nM
Plasmodium falciparum [3]
  IC50: 2030 nM
  IC90: 3050 nM
Plasmodium falciparum [4]
  Ratio IC50: 2.4
Plasmodium falciparum [5]
  Ratio IC50: 2.87
[8]
  inhibition: 70%

## Cc1cc(NCCCN2CCOCC2)c2ccc3c(ccc4c(NCCCN5CCOCC5)cc(C)nc43)c2n1.Cl
Plasmodium falciparum [1]
  IC50: 5.23 nM
  IC90: 8.47 nM
Plasmodium falciparum [2]
  IC50: 2 nM
  IC90: 6.38 nM
Plasmodium falciparum [3]
  IC50: 8.05 nM
  IC90: 17.4 nM
Plasmodium falciparum [4]
  Ratio IC50: 0.38
Plasmodium falciparum [5]
  Ratio IC50: 1.54
RAW264.7
  IC50: 7480 nM
  IC90: 11000 nM
[10]
  IC50: 0.52 equiv
[11]
  selectivity ratio: 1430
[12]
  selectivity ratio: 3740
[13]
  selectivity ratio: 929
[14]
  selectivity ratio: 1300
[15]
  selectivity ratio: 1730
[16]
  selectivity ratio: 635
Liver microsomes
  t1/2: 0.667 h
Liver
  t1/2: > 1 h
Ebolavirus [6]
  inhibition at 20 µM: 96%
Ebolavirus [7]
  IC50: 2500 nM
Vero
  Activity: < 20%
[8]
  inhibition: 55.6%
[17]
  inhibition (INH): 92%
[18]
  inhibition: Dose-dependent effect

## Cc1cc(NCCCCN)c2ccc3c(ccc4c(NCCCCN)cc(C)nc43)c2n1
[8]
  inhibition: 72.2%

## Cc1cc(NCCCN(C)C)c2ccc3c(ccc4c(NCCCN(C)C)cc(C)nc43)c2n1.Cl
Plasmodium falciparum [1]
  IC50: 103 nM
  IC90: 210 nM
Plasmodium falciparum [2]
  IC50: 353 nM
  IC90: 709 nM
Plasmodium falciparum [3]
  IC50: 54.8 nM
  IC90: 699 nM
Plasmodium falciparum [4]
  Ratio IC50: 3.41
Plasmodium falciparum [5]
  Ratio IC50: 0.53
[8]
  inhibition: 68.9%

## CCN(CC)CCCC(C)Nc1ccnc2cc(Cl)ccc12 (configuration not stated) [CHLOROQUINE]
Plasmodium falciparum [1]
  IC90: 16.1 nM
Plasmodium falciparum [2]
  IC90: 698 nM
Plasmodium falciparum [3]
  IC90: 373 nM

## Cc1cc(NCCN2CCCC2)c2ccc3c(ccc4c(NCCN5CCCC5)cc(C)nc43)c2n1.Cl
Plasmodium falciparum [1]
  IC50: 16.8 nM
  IC90: 32.3 nM
Plasmodium falciparum [2]
  IC50: 8.11 nM
  IC90: 28 nM
Plasmodium falciparum [3]
  IC50: 25.9 nM
  IC90: 40.3 nM
Plasmodium falciparum [4]
  Ratio IC50: 0.48
Plasmodium falciparum [5]
  Ratio IC50: 1.54
[10]
  IC50: 0.401 equiv
[8]
  inhibition: 60.3%
[18]
  inhibition: Dose-dependent effect

## C[C@@H]1CC[C@H]2[C@@H](C)C(=O)O[C@@H]3O[C@@]4(C)CC[C@@H]1[C@]32OO4 [ARTEMISININ]
Plasmodium falciparum [1]
  IC50: 9 nM
  IC90: 12.8 nM
Plasmodium falciparum [2]
  IC50: 6.7 nM
  IC90: 11.5 nM
Plasmodium falciparum [3]
  IC50: 13 nM
  IC90: 17.4 nM

## CCN(CC)CCNc1cc(C)nc2c1ccc1c2ccc2c(NCCN(CC)CC)cc(C)nc21.Cl
Plasmodium falciparum [1]
  IC50: 6.01 nM
  IC90: 9.01 nM
Plasmodium falciparum [2]
  IC90: 10.1 nM
Plasmodium falciparum [3]
  IC50: 3.32 nM
  IC90: 3.79 nM
Plasmodium falciparum [4]
  Ratio IC50: 0.57
Plasmodium falciparum [5]
  Ratio IC50: 0.55
RAW264.7
  IC50: 9350 nM
  IC90: 10700 nM
[11]
  selectivity ratio: 1560
[12]
  selectivity ratio: 2690
[13]
  selectivity ratio: 282
[14]
  selectivity ratio: 1190
[15]
  selectivity ratio: 1060
[16]
  selectivity ratio: 2830
Liver microsomes
  t1/2: > 1 h
Liver
  t1/2: > 1 h
Ebolavirus [6]
  inhibition at 20 µM: 97%
Ebolavirus [7]
  IC50: 5000 nM
Vero
  Activity: < 20%
[8]
  inhibition: 55.4%
Plasmodium berghei
  Activity: inactive
Mus musculus
  Activity: Non-toxic
